In ChEMBL document CHEMBL4043182, “On the synthesis of quinone-based BODIPY hybrids: New insights on antitumor activity and mechanism of action in cancer cells” (Bioorg Med Chem Lett, 2017):

Tests used:
[1] = test system: PC-3; assay: Antiproliferative activity against human PC3 cells after 72 hrs by MTT assay; format: functional, cell-based; details: PC-3, 72 h
Procedure, shortened: (§1)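 MTT reduction: cancer lines plated at 0.7×10^5 to 0.3×10^6 cells/well, V79 and L929 fibroblasts at 0.5×10^5 cells/well. Compounds in DMSO (0.1%) were given for 24 h at 0.04–40.92 µM or 72 h at 0.04–8.19 µM. Fresh medium with 0.5 mg/mL MTT was added for 3 h, then formazan was dissolved in DMSO and read at 595 nm as % of control. IC50 came from nonlinear regression with 95% CI. Doxorubicin (0.001–1.06 µM) was the positive control. Triplicate, ≥3 repeats.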

[2] = test system: SF-295; assay: Antiproliferative activity against human SF295 cells after 72 hrs by MTT assay; format: functional, cell-based; details: SF-295, 72 h; procedure, shortened: as §1
[3] = test system: MDA-MB-435; assay: Antiproliferative activity against human MDA-MB-435 cells after 72 hrs by MTT assay; format: functional, cell-based; details: MDA-MB-435, 72 h; procedure, shortened: as §1
[4] = test system: SW-620; assay: Antiproliferative activity against human SW620 cells after 72 hrs by MTT assay; format: functional, cell-based; details: SW-620, 72 h; procedure, shortened: as §1
[5] = test system: HCT-116; assay: Antiproliferative activity against human HCT116 cells after 72 hrs by MTT assay; format: functional, cell-based; details: HCT-116, 72 h; procedure, shortened: as §1
[6] = test system: L929; assay: Antiproliferative activity against mouse L929 cells after 72 hrs by MTT assay; format: cell-based; details: L929, 72 h; procedure, shortened: as §1
[7] = test system: V79; assay: Antiproliferative activity against chinese hamster V79 cells after 72 hrs by MTT assay; format: cell-based; details: Cricetulus griseus, V79, 72 h; procedure, shortened: as §1
[8] = test system: PC-3; assay: Cytotoxicity against human PC3 cells after 24 hrs in presence of GSH-OEt by MTT assay; format: functional, cell-based; details: PC-3, 24 h
Procedure, shortened: (§2)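 24 h MTT exposure (0.04–40.92 µM in 0.1% DMSO), with or without co-treatment with GSH ethyl ester (15 mM) to gauge the ROS contribution. MTT was 0.5 mg/mL for 3 h, with formazan dissolved in DMSO and absorbance at 595 nm expressed as % of control. Triplicate, repeated at least three times.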

[9] = test system: SF-295; assay: Cytotoxicity against human SF295 cells after 24 hrs in presence of GSH-OEt by MTT assay; format: functional, cell-based; details: SF-295, 24 h; procedure, shortened: as §2
[10] = test system: HCT-116; assay: Cytotoxicity against human HCT116 cells after 24 hrs in presence of GSH-OEt by MTT assay; format: functional, cell-based; details: HCT-116, 24 h; procedure, shortened: as §2
[11] = test system: L929; assay: Cytotoxicity against mouse L929 cells after 24 hrs in presence of GSH-OEt by MTT assay; format: cell-based; details: L929, 24 h; procedure, shortened: as §2
[12] = test system: PC-3; assay: Cytotoxicity against human PC3 cells after 24 hrs in absence of GSH-OEt by MTT assay; format: functional, cell-based; details: PC-3, 24 h; procedure, shortened: as §2
[13] = test system: SF-295; assay: Cytotoxicity against human SF295 cells after 24 hrs in absence of GSH-OEt by MTT assay; format: functional, cell-based; details: SF-295, 24 h; procedure, shortened: as §2
[14] = test system: HCT-116; assay: Cytotoxicity against human HCT116 cells after 24 hrs in absence of GSH-OEt by MTT assay; format: functional, cell-based; details: HCT-116, 24 h; procedure, shortened: as §2
[15] = test system: L929; assay: Cytotoxicity against mouse L929 cells after 24 hrs in absence of GSH-OEt by MTT assay; format: cell-based; details: L929, 24 h; procedure, shortened: as §2

Row | SMILES | IC50 [1] | IC50 [2] | IC50 [3] | IC50 [4] | IC50 [5] | IC50 [6] | IC50 [7] | IC50 [8] | IC50 [9] | IC50 [10] | IC50 [11] | IC50 [12] | IC50 [13] | IC50 [14] | IC50 [15]
1 | CC1(C)CC(n2cc(CNc3ccc4n3[B-](F)(F)[N+]3=C(Cl)C=CC3=C4c3ccccc3)nn2)C2=C(O1)C(=O)c1ccccc1C2=O (stereo not given) | > 7.83 µM | > 7.83 µM | > 7.83 µM | > 7.83 µM | > 7.83 µM | > 7.83 µM | > 7.83 µM | > 40 µM | > 40 µM | > 40 µM | > 40 µM | > 40 µM | > 40 µM | > 40 µM | > 40 µM
2 | CC1(C)OC2=C(C(=O)c3ccccc3C2=O)C1n1cc(CNC2=[N+]3C(=C(c4ccccc4)c4ccc(Cl)n4[B-]3(F)F)C=C2)nn1 (stereo not given) | > 8.1 µM | > 8.1 µM | > 8.1 µM | > 8.1 µM | > 8.1 µM | > 8.1 µM | > 8.1 µM | > 40 µM | > 40 µM | > 40 µM | > 40 µM | > 40 µM | > 40 µM | > 40 µM | > 40 µM
3 | O=C1C2=C(OC(Cn3cc(CNc4ccc5n4[B-](F)(F)[N+]4=C(Cl)C=CC4=C5c4ccccc4)nn3)C2)C(=O)c2ccccc21 (stereo not given) | > 8.19 µM | > 8.19 µM | > 8.19 µM | > 8.19 µM | > 8.19 µM | > 8.19 µM | > 8.19 µM | > 40 µM | > 40 µM | > 40 µM | > 40 µM | > 40 µM | > 40 µM | > 40 µM | > 40 µM
